Compound activity deposited in PubChem by Broad Institute.
In the library only some 2.1% were active in any assay of this set; here they are far more common.
SR-BI HDL uptake: mouse SR-BI HDL lipid transfer inhibition; Q61009; ldlA[mSR-BI] CHO cells, DiI-HDL uptake fluorescence, 3 h; inhibition, % at 12.5 µM; 320,000 tested, 0.96% active; AID 488896;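 active = mean replicate inhibition of at least 70% and a set share of replicates each scoring 70 or more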;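 also: 0% = median of neutral control wells and 100% = median of positive control wells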
Target sequence (Q61009 whole entry, looked up): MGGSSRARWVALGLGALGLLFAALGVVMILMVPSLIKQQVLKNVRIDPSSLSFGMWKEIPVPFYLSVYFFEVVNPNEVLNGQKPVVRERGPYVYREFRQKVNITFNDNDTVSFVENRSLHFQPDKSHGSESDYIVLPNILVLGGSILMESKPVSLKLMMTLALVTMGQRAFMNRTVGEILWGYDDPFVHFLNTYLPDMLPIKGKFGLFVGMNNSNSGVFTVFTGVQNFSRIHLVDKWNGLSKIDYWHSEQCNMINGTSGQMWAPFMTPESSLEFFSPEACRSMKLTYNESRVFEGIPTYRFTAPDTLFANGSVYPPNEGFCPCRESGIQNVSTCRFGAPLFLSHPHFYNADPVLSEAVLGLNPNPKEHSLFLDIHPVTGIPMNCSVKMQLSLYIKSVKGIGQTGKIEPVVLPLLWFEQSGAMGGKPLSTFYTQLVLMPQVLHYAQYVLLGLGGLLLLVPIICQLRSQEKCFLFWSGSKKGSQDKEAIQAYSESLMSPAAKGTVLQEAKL
SR-BI DiI-HDL act: SR-BI HDL lipid transfer activation; activation, % at 12.5 µM; 320,000 tested, 0.096% active; CHO ldlA[mSR-BI] cells, DiI-HDL uptake fluorescence, 3 h; 100 = double the neutral-control signal;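 active = mean replicate activation of at least 60% and every replicate at or above 60%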;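 also: 0% = median plate neutral-control signal and 100% = twice that signal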
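Assay system: LDL receptor-deficient CHO ldlA cells overexpressing murine SR-BI / Medium: BSA-supplemented, HEPES-buffered Ham's F12, pH 7.4 / Probe or stimulus: DiI-labelled HDL at 10 µg/mL final / Timing: compound with DiI-HDL co-incubation, 3 h at 37 °C / Technique: bottom-read cell fluorescence after medium removal, ex 550/em 595 nm / Measure: HDL uptake via cellular fluorescence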
CAL PDZ FP-1: inhibitors of human CAL PDZ peptide binding; purified CAL PDZ, TMR-peptide fluorescence polarization, 1 h; 330,000 tested, 0.02% active; inhibition, % at 20 µM; Q9HD26;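 active = highest replicate inhibition of at least 40%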;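 also: plate controls were DMSO neutral control wells for no effect and unlabeled competitor peptide control wells for full effect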
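material = purified tagged CAL PDZ domain construct (CerCALP) | buffer or medium = sodium phosphate/NaCl buffer pH 7.4 with TCEP, IgG, Thesit | reagent = TMR-labelled reporter peptide T*-PRC34 bound in PDZ groove | incubation = 1 h room-temperature incubation prior to read | measured by = fluorescence polarization (mP) | evaluation = percent inhibition from loss of millipolarization | control set = unlabelled peptide and DMSO controls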
CAL PDZ FP-2: inhibitors of human CAL PDZ peptide binding | Q9HD26 | purified CAL PDZ, TMR-peptide fluorescence polarization, 1 h | inhibition, % at 24.9 µM | 300,000 tested, 0.92% active | AID 602252;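 active = mean inhibition of at least 30% with at least half of replicates also reaching 30%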;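 also: 0% = DMSO neutral control and 100% = excess unlabeled competitor peptide PRC23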
ARNT TACC3 PPI: disruptors of human ARNT/TACC3 interaction; Q9Y6A5; AlphaScreen His-ARNT PAS-B/GST-TACC3 binding, luminescence; TACC3 fragment carries E629A point mutation; inhibition, % at 9.99 µM; 390,000 tested, 0.66% active;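 active = mean inhibition of replicates at least 50% and at least half of replicates each reaching 50%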;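 also: 0% = complete ARNT plus TACC3 wells and 100% = ARNT alone without TACC3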
miR-122 sensor: miR-122 inhibition in Huh7 cells | 340,000 tested, 0.3% active | Huh7 miR-122 Renilla luciferase sensor, 48 h; neutral wells = 0, positive control = 100 | AID 602342 | activation (reporter increase), % at 12.5 µM;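 active = mean replicate activation score at least 90 and every replicate individually at or above 90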;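 also: higher luciferase means less miR-122 activity so hits act as miR-122 inhibitors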
* hit, by the source's call; nt = no result given; [ ] = remark or other dose.

SMILES | SR-BI HDL uptake | SR-BI DiI-HDL act | CAL PDZ FP-1 | CAL PDZ FP-2 | ARNT TACC3 PPI | miR-122 sensor
C[C@@H]1CCCCO[C@@H](CN(C)C(=O)Nc2ccccc2)[C@H](C)CN([C@@H](C)CO)C(=O)c2cc(NS(=O)(=O)c3ccc(Cl)cc3)ccc2O1 | nt | nt | nt | nt | 6.6 | -15.3[16.7 µM]
O=C(Nc1ccc2c(c1)OCO2)N[C@@H]1CC[C@H](CCNC(=O)C2CCCC2)O[C@H]1CO | nt | nt | nt | nt | -1.6 | -14.3[16.7 µM]
CCN1CCN(C(c2ccc(C(F)(F)F)cc2)c2ccc3cccnc3c2O)CC1 (stereo not drawn) | 26.6 | -26.6 | -1.4 | -5.3 | 79.7* | -15.7
CN(CC(=O)Nc1ccc(F)c(F)c1F)C(=O)C1(c2ccccc2)CC1 | nt | nt | nt | nt | nt | -0.4
N#C/C(=C/C1=C(N2CCOCC2)C(=C/c2ccccc2)/CC1)C(=O)Nc1ccccc1F | 74.7* | -74.7 | -1.5 | -6.9 | 4.7 | nt
Cc1ccc(COc2ccc3c(c2)OCO3)cc1 | 2.6 | -2.6 | -1.1 | 39.6* | nt | -8.9
COc1ccc(Br)c(C(=O)Nc2ccc(F)cc2)c1 | 7.3 | -7.3 | -1.4 | 39.7* | -4.4 | nt
O=C(CNCC1CCCO1)Nc1ccc([N+](=O)[O-])cc1C(=O)Nc1ccccc1F (stereo not drawn) | 25.2 | -25.2 | 0.8 | 1.7 | -0.4 | 10.9
C[C@@H]1CCCCO[C@@H](CN(C)C(=O)CCCN(C)C)[C@H](C)CN([C@H](C)CO)C(=O)c2cc(NC(=O)C3CCCCC3)ccc2O1 | nt | nt | nt | nt | 0.9 | 4.2[16.7 µM]
C[C@@H]1CN([C@@H](C)CO)C(=O)c2cc(-c3cccc(F)c3)cnc2O[C@@H]1CN(C)C(=O)c1ccccn1 | nt | nt | nt | nt | 1.0 | -3.8[16.7 µM]
C[C@H](O)C#Cc1cnc2c(c1)C(=O)N([C@H](C)CO)C[C@H](C)[C@@H](CN(C)CC1CCCCC1)O2 | nt | nt | nt | nt | -7.6 | -7.6[16.7 µM]
O=C(O)c1cccc(NC(=O)c2cccc(S(=O)(=O)Nc3cccc([N+](=O)[O-])c3)c2)c1 | -21.9 | 21.9 | -2.0 | 96.5* | 1.5 | -1.4
COc1ccc(NC(=O)CC#N)cc1OC | 4.8 | -4.8 | nt | 30.2* | -2.1 | 53.6
COc1cccc(/C=N/NC(=O)c2ccc([N+](=O)[O-])cc2Cl)c1O | 48.5 | -48.4 | -2.9 | -1.8 | 58.7* | nt
CC(=O)COc1ccc2c(-c3ccccc3)cc(=O)oc2c1C | 72.5* | -72.5 | -1.7 | -7.5 | 27.6 | nt
CCOc1cc(/C=N/NC(=O)COc2nc(C)cc(COC)c2C#N)ccc1O | 48.9 | -48.9 | -1.3 | -4.5 | 21.7 | -4.0
N/C(=N\OC(=O)c1ccccc1Cl)c1ccccn1 | -2.5 | 2.5 | -1.5 | nt | -7.3 | nt
O=C(Nc1ccccc1F)N[C@@H]1CC[C@H](CCNS(=O)(=O)c2ccc(F)cc2)O[C@H]1CO | nt | nt | nt | nt | 8.6 | nt
Cc1nn(-c2ccccc2)c(C)c1NC(=O)COC(=O)c1ccc(Cl)c(S(N)(=O)=O)c1 | 20.2 | -20.2 | 0.6 | 64.8* | -9.1 | nt
COc1cnc(N(C)C)nc1Sc1ccc(Cl)cc1 | 29.6 | -29.6 | -2.1 | 7.0 | -6.2 | 4.4
CC(=O)c1cccc(CN2CCN(Cc3ccc(C)cc3)C(CCO)C2)c1 (stereo not drawn) | nt | nt | 0.1 | -4.4 | -3.5 | -1.2
COc1ccc(-c2cn(CC[C@H]3CC[C@@H](NC(=O)NC(C)C)[C@H](CO)O3)nn2)cc1 | nt | nt | nt | nt | 1.0 | nt
CC(C)CNS(=O)(=O)c1cc2c3c(c1)CCC(=O)N3CCC2 | -0.8 | 0.8 | -2.3 | 5.8 | -3.1 | 93.3*
CCCNC(=S)Nc1ccc(Cl)cc1C | -9.7 | 9.7 | -1.4 | 49.5* | 0.7 | nt
O=C(N[C@@H](Cc1c[nH]c2ccccc12)C(=O)O)C1CCN(S(=O)(=O)c2ccc(Cl)cc2)CC1 | -10.8 | 10.8 | -0.8 | 32.2* | nt | -4.0
COc1ccc2c(c1)OC[C@H]1[C@H]2N2C(=O)c3cc(OC)ccc3NC(=O)[C@@]2(C)[C@H]1c1ccccc1 | 73.4* | -73.4 | -2.2 | -2.6 | -2.5 | -1.6
CO[C@H]1CN(C)C(=O)c2cc(NC(C)=O)ccc2OC[C@H](C)N(S(=O)(=O)c2cn(C)cn2)C[C@H]1C | nt | nt | nt | nt | -0.1 | nt
NNC(=O)c1sc(-c2ccc(Cl)cc2)cc1N | 110.1* | -110.1 | -2.6 | nt | -8.5 | 6.0
